MLL AF4-AF9 inh – inhibitors of AF4 peptide binding to AF9, primary screen, biochemical, AlphaScreen, biotin-AF4 peptide, FLAG-AF9, single point. Protein AF-9 (Homo sapiens), P42568. inhibition, % at 10 µM. 350,000 tested, 0.47% active. AID 651704, 2012;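 active = every replicate reaching a set inhibition limit, whatever the replicate mean, cut at about 25% in these data; inconclusive = mean inhibition reaches that limit but some replicates miss it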;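 note: 0% = plate neutral control median and 100% = total signal loss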
Target sequence (P42568 whole entry, looked up): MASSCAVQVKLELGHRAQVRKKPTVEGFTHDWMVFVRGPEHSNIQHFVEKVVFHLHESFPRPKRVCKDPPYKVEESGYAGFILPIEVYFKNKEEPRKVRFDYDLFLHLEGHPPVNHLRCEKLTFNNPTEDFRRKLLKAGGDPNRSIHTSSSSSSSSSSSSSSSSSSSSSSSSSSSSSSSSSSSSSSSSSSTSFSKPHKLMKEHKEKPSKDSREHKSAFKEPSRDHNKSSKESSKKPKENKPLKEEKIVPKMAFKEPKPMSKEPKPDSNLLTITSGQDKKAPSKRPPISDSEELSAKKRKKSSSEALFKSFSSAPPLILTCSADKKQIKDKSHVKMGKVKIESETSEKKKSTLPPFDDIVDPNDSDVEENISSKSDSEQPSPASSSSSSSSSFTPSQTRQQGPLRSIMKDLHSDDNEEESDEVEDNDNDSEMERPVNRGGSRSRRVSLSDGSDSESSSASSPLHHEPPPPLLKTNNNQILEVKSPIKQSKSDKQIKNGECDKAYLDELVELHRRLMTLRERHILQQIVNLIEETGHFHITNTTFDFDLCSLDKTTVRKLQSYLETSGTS
Cneo AK release – Cryptococcus neoformans cell lysis inducers, primary screen, AK release luminescence, single concentration. C. neoformans lysis, adenylate kinase release luminescence, 4 h; normalised: neutral wells 0, clomiphene wells 100. AID 651654, 2012. 360,000 tested, 0.2% active. lysis activity, % at 15 µM;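 active = mean lysis activity across replicates of at least 80%, whatever share of replicates individually reach that level; inactive = mean lysis activity below 80%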
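Test system: log-phase Cryptococcus neoformans yeast cells; Quantity: yeast cell density of 5 × 10^6 cells/mL; Buffer or medium: YPD; Doses: single compound concentration per well; Timing: 4 h at 37 °C static, read 1 h later; Measured by: AK luminescence; Read-out basis: lysis from increased AK signal; Control set: Clomiphene as positive control.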
S100A4 inh HTS – inhibitors of S100A4-myosin IIA peptide binding, primary screen, biochemical, fluorescence polarization, TAMRA-MyoIIA peptide; Protein S100-A4 (Homo sapiens), P26447; inhibition, % at 10.7 µM; 360,000 tested, 0.14% active;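 active = mean inhibition of at least 70% across replicates, with every replicate also reaching that level; inconclusive = mean inhibition reaches 70% but some replicates fall short; inactive = mean inhibition below 70%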
Target sequence (P26447 whole entry, looked up): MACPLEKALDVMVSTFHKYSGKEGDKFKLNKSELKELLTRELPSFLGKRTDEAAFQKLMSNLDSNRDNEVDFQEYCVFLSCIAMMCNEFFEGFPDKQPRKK
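Assay system: human S100A4 monomer with TAMRA-labelled myosin IIA peptide / Buffer or medium: Calcium-containing HEPES buffer, pH 7.2 / Reagent: TAMRA-labelled myosin IIA heavy-chain peptide probe, 5 nM / Compound: one dose per compound / Timing: polarization read 5 min after assay mix addition, stable 5–60 min / Benchmarks: neutral control DMSO, positive control TFP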
PfHsp90 set2 – growth inhibition of PfHsp90-expressing yeast, primary screen, antimalarial PfHsp90 inhibitor project, S. cerevisiae, BacTiter-Glo luminescence, single point, set 2; BacTiter-Glo ATP, 48 h; yeast lacking PDR1 and PDR3 efflux regulators; inhibition, % at 9.4 µM; 310,000 tested, 0.32% active;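 active = every replicate shows inhibition above about 80%, whatever the replicate mean, limit read from the data; inconclusive = mean inhibition reaches the set limit but some replicate falls short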;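 note: 0% = DMSO neutral controls and 100% = 20 µM radicicol positive controls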
rRNA inh HTS – reduced GFP signal of wild-type E. coli, primary screen, bacterial rRNA inhibitor project, GFP/RFP fluorescence, OD600, single point; E. coli WT GFP vs humanized-ribosome RFP mutants, 24 h; hits give low values; DMSO median 0, no signal -100; GFP signal change (wild-type ribosome), % (concentration not given with the values); 350,000 tested, 1.6% active;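 active = significant combined selectivity score with lowered wild-type GFP, culture density cut under 30%, mutant RFP and density less affected; inactive = any of these conditions unmet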
DENV2 CPE rescue – inhibitors of DENV2 cytopathic effect, primary screen, cell-based, plate reader, single concentration; DENV2-infected cells, cytopathic effect rescue; CPE inhibition, % at 9.99 µM; 350,000 tested, 1.7% active; in the data active = CPE inhibition above about 20%, passing the limit was not always enough; inconclusive = no clear call, values can overlap the other calls; tested in BHK-21 cells;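 note: 0% = median of neutral control wells and 100% = median of positive control wells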
Starred values were filed as active, the others as inactive; ? = inconclusive; nt = no result given. Rows were chosen to be rich in hits. Some 3.2% of all compounds tested hit in one or more screens of this group.

SMILES | MLL AF4-AF9 inh | Cneo AK release | S100A4 inh HTS | PfHsp90 set2 | rRNA inh HTS | DENV2 CPE rescue
CCOC(=O)c1c(C)c(C(=O)N2CCN(c3ccccc3)CC2)c(C)n1C | 3.8 | -1.4 | 1.2 | 8.2 | -16.3 | 0.9
C[C@@H]1CCCCO[C@@H](CN(C)S(=O)(=O)c2ccccc2)[C@H](C)CN([C@@H](C)CO)C(=O)c2cc(NC(=O)Nc3ccc(F)cc3)ccc2O1 | 1.2 | 104.7* | -3.4 | nt | -2.8 | -10.9
CC(=O)c1cccc(NC(=O)NCCc2c[nH]c3ccccc23)c1 | -3.4 | nt | -5.5 | -4.8 | 3.3 | 7.8
C[C@@H]1CCCCO[C@@H](CN(C)S(=O)(=O)c2cccs2)[C@@H](C)CN([C@H](C)CO)C(=O)c2cc(NS(=O)(=O)c3cn(C)cn3)ccc2O1 | -2.4 | 74.3 | 0.3 | nt | 3.4 | ?
C[C@@H]1CCCCO[C@H](CN(C)S(=O)(=O)c2ccc(F)cc2)[C@@H](C)CN([C@H](C)CO)C(=O)c2cc(NC(=O)c3ccncc3)ccc2O1 | -1.7 | -2.2 | -2.0 | nt | 2.4 | 6.2
CCOc1ccc([C@@H]2CC=C(C(=O)O)CN2S(=O)(=O)c2ccc(C)cc2)cc1 | 0.7 | -0.7 | 5.4 | -14.0 | -26.1* | -2.5
CCCNC(=O)C[C@H]1CC[C@H]2[C@@H](COC[C@@H](O)CN2C(=O)Nc2ccccc2OC)O1 | -1.1 | -8.8 | 14.3 | nt | 3.8 | 43.9*
COc1ccc2c3c([nH]c2c1)[C@@H](CO)N(C(=O)c1ccncc1)CC31CN(C(=O)NC(C)C)C1 | nt | nt | nt | nt | 5.3 | nt
O=C(CCN1CCCCC1)NCC[C@@H]1CC[C@@H](NC(=O)C2CCC2)[C@@H](CO)O1 | -0.2 | 1.5 | -7.3 | nt | 0.1 | 11.6
Cc1cc(-n2c(C)cc(C(=O)CSc3ncnc4ccccc34)c2C)no1 | nt | 2.0 | nt | 3.5 | nt | nt
N/C(=N\OC(=O)C1CC1)c1ccc([N+](=O)[O-])s1 | -1.2 | nt | 1.4 | -11.3 | -55.1* | -0.1
C[C@@H]1CCCCO[C@@H](CN(C)C(=O)Nc2ccc3c(c2)OCO3)[C@@H](C)CN([C@H](C)CO)C(=O)c2cc(NC(=O)Nc3cccc4ccccc34)ccc2O1 | -4.8 | 105.1* | -0.2 | nt | 2.3 | nt
CC1=CCC[C@H]2[C@H](C1)C(=O)C[C@@H](C)[C@]2(C)CC/C(=C/CO)CO | -1.0 | -0.6 | -14.8 | 7.2 | -8.6 | 23.9*
COc1ccc(-c2nnn(CC(=O)N3CCN(c4ccccc4OC)CC3)n2)cc1OC | -5.6 | -1.4 | -1.7 | -2.3 | -17.4* | -1.6
O=C(Cc1ccccc1)NNC(=S)Nc1ccccc1 | -2.9 | nt | 1.5 | -5.3 | -2.6 | -11.6
COc1ccc(S(=O)(=O)N(C)C[C@H]2Oc3c(NC(=O)Nc4ccccc4)cccc3C(=O)N([C@@H](C)CO)C[C@@H]2C)cc1 | nt | nt | nt | nt | -4.1 | nt
Cc1ccccc1Nc1nc(N)nc(-c2oc3ccccc3c2C)n1 | 0.6 | 5.5 | -1.3 | -6.6 | -36.5* | 68.7*
Cc1noc(C)c1NC(=O)N(C)C[C@@H]1OCCCC[C@@H](C)Oc2ccc(NC(=O)CCC(F)(F)F)cc2C(=O)N([C@H](C)CO)C[C@H]1C | -0.2 | -1.5 | -0.6 | nt | 0.6 | -9.0
O=C(NCc1nc2ccccc2[nH]1)C1=C[C@@H](C2CC2)C[C@@H](OCc2ccc(CO)cc2)O1 | -0.7 | -17.3 | 13.8 | 6.5 | -26.8* | 7.7
Cc1nc2ccccn2c1C(=O)N/N=C/c1ccccc1 | 0.7 | -2.0 | -0.8 | -7.5 | 1.7 | 2.9
N#C[C@H]1[C@@H](c2ccccc2-c2ccccc2)[C@H](CO)N1C(=O)NC1CCCCC1 | -4.1 | nt | -6.3 | nt | 0.3 | 7.2
O=C(c1ccccc1F)N1CC[C@@H]2[C@@H](CO)Nc3ccc(C#Cc4ccccc4F)cc3[C@@H]21 | 0.2 | -2.8 | 3.4 | nt | 2.2 | 2.0
CN1C(=O)c2cc(NC(=O)NC3CCCC3)ccc2OC[C@@H]2O[C@H](CC(=O)O)CC[C@H]21 | -1.8 | 41.8 | -4.3 | nt | 2.8 | 57.1*
O=C(NC[C@H]1N[C@H](CO)[C@H]1c1ccccc1)c1ccccc1F | -2.9 | 0.4 | 2.1 | nt | -3.5 | 22.9*
CC(OC(=O)c1ccc(Cl)c(S(=O)(=O)Nc2ccc(F)cc2)c1)C(=O)NC(N)=O (stereo not drawn) | 40.5* | 4.4 | -1.0 | 14.1 | -25.7* | 0.3
SMILES | MLL AF4-AF9 inh | Cneo AK release | S100A4 inh HTS | PfHsp90 set2 | rRNA inh HTS | DENV2 CPE rescue
COc1ccc(NC(=O)Nc2ccc3c(c2)C(=O)N([C@H](C)CO)C[C@@H](C)[C@@H](CN(C)Cc2ccc4c(c2)OCO4)OCCCC[C@@H](C)O3)cc1 | 22.1 | 0.2 | 9.3 | nt | 0.4 | 5.5
Cn1cnc([N+](=O)[O-])c1Oc1cccc(O)c1 | nt | nt | nt | 19.2 | nt | nt
C[C@H](CO)N1C[C@H](C)[C@@H](CN(C)S(=O)(=O)c2ccc(F)cc2)Oc2ccc(NC(=O)Cn3cnnn3)cc2C1=O | -2.2 | 1.3 | -13.0 | nt | 4.0 | -4.9
CC(C)CC#Cc1ccc2c(c1)O[C@H](CN(C)S(=O)(=O)c1cccc(F)c1)[C@H](C)CN([C@@H](C)CO)S2(=O)=O | -1.6 | -0.5 | -35.8 | nt | 1.1 | 3.9
C[C@@H]1CN([C@@H](C)CO)C(=O)c2cc(NC(=O)c3ccncc3)ccc2O[C@H]1CN(C)Cc1ccc(C(F)(F)F)cc1 | -3.4 | 6.5 | -2.0 | nt | -5.7 | -6.2
CO[C@@H]1CN(C)C(=O)c2cc(NC(=O)NC3CCCCC3)ccc2OC[C@@H](C)N(C)C[C@H]1C | -0.8 | 0.6 | 8.7 | nt | 1.3 | 2.2
O=C(O)c1ccc(-c2noc(-c3cccc(Cl)c3)n2)cc1 | 1.2 | 1.5 | -3.0 | -17.6 | -22.8* | 4.1
C[C@@H]1CCCCO[C@@H](CN(C)C(=O)NC2CCCCC2)[C@@H](C)CN([C@H](C)CO)C(=O)c2cc(NS(=O)(=O)c3ccc(F)cc3)ccc2O1 | -3.1 | 49.7 | -6.2 | nt | 1.6 | 0.1
C[C@H]1CN([C@@H](C)CO)C(=O)Cc2cc(NS(=O)(=O)c3ccc(Cl)cc3)ccc2O[C@H]1CN(C)Cc1ccc(C(=O)Nc2ccccc2N)cc1 | -12.6 | nt | -4.4 | nt | -0.2 | 4.6
COc1ccc2nc(-c3ccc(Cl)cc3)cc(C(=O)O)c2c1 | -36.5 | -15.3 | -7.2 | 16.4 | -33.0* | -0.7

Source: PubChem
